Data taken from ChEMBL document CHEMBL1143520, “Bicyclic amidine inhibitors of nitric oxide synthase: discovery of perhydro-iminopyrindine and perhydro-iminoquinoline as potent, orally active inhibitors of inducible nitric oxide synthase” (Bioorg Med Chem Lett, 2005).

Experiments:
Rattus norvegicus [1] = assay: Percentage inhibition of plasma nitrite/nitrate after peroral administration of 10 mg/kg of compound to rats 2 hr prior to LPS treating; assay type: functional; conditions: route oral
In short: (§1)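 Rats given 10 mg/kg po at set times before LPS challenge. Plasma nitrate/nitrite measured 5 h after LPS: nitrate reduced to nitrite by nitrate reductase, then fluorometric nitrite read-out. Reported as % inhibition of plasma NOx.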

Nitric oxide synthase 1 = Nitric oxide synthase 1 (Homo sapiens, UniProt P29475); assay: Inhibitory activity against human Neuronal nitric oxide synthase (nNOS)
Sequence of Nitric oxide synthase 1 (P29475 whole entry): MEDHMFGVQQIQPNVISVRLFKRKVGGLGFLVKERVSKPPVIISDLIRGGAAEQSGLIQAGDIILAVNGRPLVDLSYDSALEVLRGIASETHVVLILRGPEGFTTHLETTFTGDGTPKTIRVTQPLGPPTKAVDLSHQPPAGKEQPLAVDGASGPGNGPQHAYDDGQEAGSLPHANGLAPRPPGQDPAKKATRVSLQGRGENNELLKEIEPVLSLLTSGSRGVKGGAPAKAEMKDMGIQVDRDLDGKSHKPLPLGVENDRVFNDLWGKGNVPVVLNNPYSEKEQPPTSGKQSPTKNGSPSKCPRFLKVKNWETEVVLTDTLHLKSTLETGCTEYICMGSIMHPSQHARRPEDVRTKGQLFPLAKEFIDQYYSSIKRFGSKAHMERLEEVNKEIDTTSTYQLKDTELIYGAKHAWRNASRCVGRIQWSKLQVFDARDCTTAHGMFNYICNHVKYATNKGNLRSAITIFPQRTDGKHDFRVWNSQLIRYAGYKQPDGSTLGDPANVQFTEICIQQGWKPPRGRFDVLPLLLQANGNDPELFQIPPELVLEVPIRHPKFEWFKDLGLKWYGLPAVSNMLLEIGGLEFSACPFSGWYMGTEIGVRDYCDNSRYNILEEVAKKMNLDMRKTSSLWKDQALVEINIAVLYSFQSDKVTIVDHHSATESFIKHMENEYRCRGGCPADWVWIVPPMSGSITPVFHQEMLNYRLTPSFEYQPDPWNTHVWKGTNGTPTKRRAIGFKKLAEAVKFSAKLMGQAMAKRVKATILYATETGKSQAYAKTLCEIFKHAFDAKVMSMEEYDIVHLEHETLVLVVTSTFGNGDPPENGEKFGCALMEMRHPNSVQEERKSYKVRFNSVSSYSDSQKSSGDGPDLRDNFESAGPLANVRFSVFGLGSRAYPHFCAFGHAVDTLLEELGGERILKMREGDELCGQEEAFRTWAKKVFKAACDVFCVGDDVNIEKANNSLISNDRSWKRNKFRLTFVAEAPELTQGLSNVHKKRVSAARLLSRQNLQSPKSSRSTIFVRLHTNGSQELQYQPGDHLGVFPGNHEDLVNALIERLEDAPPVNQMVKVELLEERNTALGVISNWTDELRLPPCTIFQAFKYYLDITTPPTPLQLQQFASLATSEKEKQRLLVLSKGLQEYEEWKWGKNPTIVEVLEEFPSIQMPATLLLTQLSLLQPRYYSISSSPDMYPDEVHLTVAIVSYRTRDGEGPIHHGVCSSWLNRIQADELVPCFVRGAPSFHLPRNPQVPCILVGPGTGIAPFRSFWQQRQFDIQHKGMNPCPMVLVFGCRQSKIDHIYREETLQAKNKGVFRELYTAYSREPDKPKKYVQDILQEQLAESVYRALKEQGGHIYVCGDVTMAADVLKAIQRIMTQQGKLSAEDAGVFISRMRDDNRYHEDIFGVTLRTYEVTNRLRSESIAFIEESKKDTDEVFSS

Rattus norvegicus [2] = assay: Effective dose causing 50% reduction in plasma nitrite relative to control animals after intravenous administration in LPS treated rats; assay type: functional
In short: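 Rat endotoxin model: LPS challenge, then iv dosing 2 h after LPS. Plasma collected 5 h after LPS. Nitrate converted to nitrite with nitrate reductase, then total nitrite/nitrate measured fluorometrically.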

Rattus norvegicus [3] = assay: Percentage inhibition of plasma nitrite/nitrate after peroral administration of 10 mg/kg of compound to rats 16 hr prior to LPS treating; assay type: functional; conditions: route oral; in short: as §1
Nitric oxide synthase 3 = molecular target: T1, Nitric oxide synthase 3 (Homo sapiens, UniProt P29474); assay: Inhibitory activity against human Endothelial nitric oxide synthase (eNOS)
T1 sequence (P29474 whole entry): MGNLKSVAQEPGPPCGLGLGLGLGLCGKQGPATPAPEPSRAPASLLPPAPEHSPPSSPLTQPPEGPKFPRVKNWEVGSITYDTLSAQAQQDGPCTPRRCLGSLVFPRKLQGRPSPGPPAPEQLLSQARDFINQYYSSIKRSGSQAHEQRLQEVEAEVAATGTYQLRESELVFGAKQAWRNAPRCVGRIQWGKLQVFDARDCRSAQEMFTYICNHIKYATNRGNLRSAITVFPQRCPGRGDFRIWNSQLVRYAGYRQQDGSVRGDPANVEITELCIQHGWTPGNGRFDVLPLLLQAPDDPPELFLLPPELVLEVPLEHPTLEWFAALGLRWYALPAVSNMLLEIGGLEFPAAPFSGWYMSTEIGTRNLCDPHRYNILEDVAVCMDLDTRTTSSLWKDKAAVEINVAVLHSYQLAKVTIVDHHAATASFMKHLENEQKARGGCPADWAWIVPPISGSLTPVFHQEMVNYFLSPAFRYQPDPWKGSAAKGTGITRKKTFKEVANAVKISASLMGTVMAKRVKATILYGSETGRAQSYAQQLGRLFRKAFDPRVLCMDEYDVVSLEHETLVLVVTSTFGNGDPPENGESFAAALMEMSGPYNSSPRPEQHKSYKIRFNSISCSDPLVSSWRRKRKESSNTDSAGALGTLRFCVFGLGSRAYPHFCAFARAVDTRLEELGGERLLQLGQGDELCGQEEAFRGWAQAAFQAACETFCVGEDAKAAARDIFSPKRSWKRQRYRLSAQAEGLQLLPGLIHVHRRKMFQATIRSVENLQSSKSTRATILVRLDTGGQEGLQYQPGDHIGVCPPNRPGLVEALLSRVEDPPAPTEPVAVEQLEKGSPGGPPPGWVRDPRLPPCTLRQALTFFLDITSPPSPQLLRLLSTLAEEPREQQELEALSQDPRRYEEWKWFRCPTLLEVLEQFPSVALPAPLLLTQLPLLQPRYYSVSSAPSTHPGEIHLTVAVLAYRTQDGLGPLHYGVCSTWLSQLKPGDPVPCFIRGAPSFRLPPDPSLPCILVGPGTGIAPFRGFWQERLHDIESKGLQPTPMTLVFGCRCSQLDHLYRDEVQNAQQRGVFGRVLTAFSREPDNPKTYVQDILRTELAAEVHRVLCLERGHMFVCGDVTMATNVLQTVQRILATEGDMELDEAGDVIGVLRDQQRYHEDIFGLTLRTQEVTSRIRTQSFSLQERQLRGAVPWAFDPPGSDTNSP

[4] = molecular target: Nitric oxide synthase, inducible (Homo sapiens, UniProt P35228); assay: Inhibitory activity against human Inducible nitric oxide synthase (iNOS)
Sequence of Nitric oxide synthase, inducible (P35228 whole entry): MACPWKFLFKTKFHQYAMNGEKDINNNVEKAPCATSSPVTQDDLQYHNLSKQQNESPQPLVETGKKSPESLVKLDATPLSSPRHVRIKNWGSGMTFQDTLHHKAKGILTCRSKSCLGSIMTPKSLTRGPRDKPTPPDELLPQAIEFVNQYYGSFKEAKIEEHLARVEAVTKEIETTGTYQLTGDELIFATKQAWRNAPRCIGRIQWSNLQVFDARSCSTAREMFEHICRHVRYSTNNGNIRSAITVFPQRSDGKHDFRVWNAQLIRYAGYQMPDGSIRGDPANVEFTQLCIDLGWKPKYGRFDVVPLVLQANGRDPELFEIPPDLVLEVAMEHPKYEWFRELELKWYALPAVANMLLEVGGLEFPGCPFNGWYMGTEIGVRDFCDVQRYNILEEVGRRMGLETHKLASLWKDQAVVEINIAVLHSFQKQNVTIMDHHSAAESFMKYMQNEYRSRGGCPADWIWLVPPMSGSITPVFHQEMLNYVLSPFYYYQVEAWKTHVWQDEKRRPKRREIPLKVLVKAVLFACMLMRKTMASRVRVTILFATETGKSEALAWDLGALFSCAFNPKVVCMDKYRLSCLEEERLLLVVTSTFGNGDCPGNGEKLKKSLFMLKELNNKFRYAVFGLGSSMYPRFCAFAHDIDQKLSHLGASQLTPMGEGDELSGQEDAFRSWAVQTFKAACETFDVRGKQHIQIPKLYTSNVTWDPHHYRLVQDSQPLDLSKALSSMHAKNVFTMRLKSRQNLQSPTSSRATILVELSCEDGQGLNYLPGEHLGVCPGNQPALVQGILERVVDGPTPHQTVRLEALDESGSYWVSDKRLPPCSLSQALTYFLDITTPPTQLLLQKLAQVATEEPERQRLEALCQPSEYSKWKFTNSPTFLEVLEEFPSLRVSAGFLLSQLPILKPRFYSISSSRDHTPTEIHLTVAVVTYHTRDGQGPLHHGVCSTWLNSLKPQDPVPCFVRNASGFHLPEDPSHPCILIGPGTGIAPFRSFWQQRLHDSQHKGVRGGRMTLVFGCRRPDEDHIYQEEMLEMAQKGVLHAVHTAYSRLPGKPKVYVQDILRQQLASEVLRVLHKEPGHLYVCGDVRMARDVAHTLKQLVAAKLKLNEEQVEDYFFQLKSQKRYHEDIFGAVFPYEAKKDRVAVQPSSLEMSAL

Rattus norvegicus [5] = assay: Percentage inhibition of plasma nitrite/nitrate after peroral administration of 10 mg/kg of compound to rats 1 hr prior to LPS treating; assay type: functional; conditions: route oral; in short: as §1
Rattus norvegicus [6] = assay: Percentage inhibition of plasma nitrite/nitrate after peroral administration of 10 mg/kg of compound to rats 4 hr prior to LPS treating; assay type: functional; conditions: route oral; in short: as §1
[7] = molecular target: Nitric oxide synthase (inducible and endothelial) (Homo sapiens) (UniProt P35228+P29474); assay: Selectivity measured as the ratio of eNOS IC50/iNOS IC50; assay type: protein assay

SMILES | inhibition in vivo at 10 mg/kg (Rattus norvegicus [1]) | IC50 (Nitric oxide synthase 1) | ED50 (Rattus norvegicus [2]) | inhibition in vivo at 10 mg/kg (Rattus norvegicus [3]) | IC50 (Nitric oxide synthase 3) | IC50 [4] | inhibition in vivo at 10 mg/kg (Rattus norvegicus [5]) | inhibition in vivo at 10 mg/kg (Rattus norvegicus [6]) | Selectivity [7]
C[C@@H]1CC(N)=N[C@@H]2CCC[C@H]12 (stereo in doubt; 10a) [listing 1 of 2 here] | 80% | 0.021 µM | 0.25 mg/kg | 39% | 0.36 µM | 0.009 µM | 95% | 52% | 
C[C@H]1CC(N)=N[C@H]2CCCC[C@H]21 |  | 0.61 µM |  |  | > 5 µM | > 5 µM |  |  | 
C[C@@H]1CC(N)=N[C@@H]2CCC[C@H]12 (stereo in doubt; 10) [listing 1 of 2 here] |  |  |  |  |  |  |  |  | 31
NC1=N[C@H]2CCCC[C@@H]2CC1 |  | 0.53 µM |  |  | 5.5 µM | 0.528 µM |  |  | 
C[C@@H]1CC(N)=N[C@H]2CCCC[C@@H]12 |  | 0.19 µM |  |  | 2 µM | 0.038 µM |  |  | 52
C[C@H]1CC(N)=N[C@H]2CCC[C@H]21 |  | 0.036 µM |  |  | 0.87 µM | 0.133 µM |  |  | 6.5
C[C@@H]1CC(N)=N[C@@H]2CCC[C@H]12 (stereo in doubt; 10a) [listing 2 of 2 here] |  |  |  |  |  |  |  |  | 40
C[C@@H]1CC(N)=N[C@@H]2CCCCC[C@H]12 |  | 1.3 µM |  |  | 4.5 µM | 0.86 µM |  |  | 5.2
C[C@@H]1CC(N)=N[C@@H]2CCCC[C@H]12 | 69% | 0.053 µM | 0.19 mg/kg | 42% | 0.83 µM | 0.022 µM | 57% | 74% | 37
CC1CCN=C(N)C1 (configuration not stated) |  |  | 0.5 mg/kg |  |  | 0.037 µM |  |  | 
N=C1CCCCN1 |  |  |  |  | 0.63 µM | 0.3 µM |  |  | 
NC1=N[C@H]2CCCC[C@H]2CC1 |  | 0.246 µM |  |  | 12.5 µM | 0.186 µM |  |  | 67
NC1=Nc2ccccc2CC1 |  | 4.9 µM |  |  | 85 µM | 14 µM |  |  | 6.1
C[C@@H]1CC(N)=N[C@@H]2CCC[C@H]12 (stereo in doubt; 10) [listing 2 of 2 here] |  | 0.031 µM |  |  | 0.47 µM | 0.015 µM |  |  | 
